ChEMBL document CHEMBL4765310, “Discovery of 4-(3,5-dimethoxy-4-(((4-methoxyphenethyl)amino)methyl)phenoxy)-N-phenylaniline as a novel c-myc inhibitor against colorectal cancer in vitro and in vivo” (Eur J Med Chem, 2020)
The source made the active and inactive calls. No cut-off for these calls is given here.

Columns and labels:
[1] = system: SW-620; assay: Antiproliferative activity against human SW-620 cells assessed as inhibition of cell viability measured after 72 hrs by MTT assay; assay type: functional, cell-based; details: SW-620, 72 h
Summary of the method: (§1)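 Cells kept at 37 °C, 5% CO₂ in RPMI 1640, L-15 or DMEM with 10% FBS and 1% penicillin-streptomycin. Plated at 2-4 × 10³ cells/well and dosed 24 h after plating. After 72 h exposure, MTT added for 2-4 h at 37 °C. Formazan dissolved in DMSO, absorbance read at 570 nm. IC50 is the mean of at least three independent experiments.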

[2] = system: HCT-116; assay: Antiproliferative activity against human HCT-116 cells assessed as inhibition of cell viability measured after 72 hrs by MTT assay; assay type: functional, cell-based; details: HCT-116, 72 h; summary of the method: as §1
[3] = system: HT-29; assay: Antiproliferative activity against human HT-29 cells assessed as inhibition of cell viability measured after 72 hrs by MTT assay; assay type: functional, cell-based; details: HT-29, 72 h; summary of the method: as §1
[4] = system: HT-29; assay: Antitumour activity against human HT-29 cells xenografted in Balb/c mouse assessed as inhibition of tumour growth at 30 mg/kg, po administered via gavage for 30 days and measured every 2 days by vernier caliper analysis; assay type: functional, organism-based; details: time 30.0 day
Summary of the method: (§2)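 Female BALB/c nude mice, 6–7 weeks old, injected subcutaneously with 8×10^6 HT29 cells. At about 100 mm³ average tumour volume, mice were randomised into groups (n=5). Dosing was daily oral gavage for 30 days in 10% DMSO/1% Tween-80/saline, with a vehicle group. Tumour size (calipers; 0.5 × shortest diameter² × longest diameter) and body weight were recorded every two days.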

[5] = system: DLD-1; assay: Antiproliferative activity against human DLD-1 cells assessed as inhibition of cell viability measured after 72 hrs by MTT assay; assay type: functional, cell-based; details: DLD-1, 72 h; summary of the method: as §1
[6] = system: HCT-15; assay: Antiproliferative activity against human HCT-15 cells assessed as inhibition of cell viability measured after 72 hrs by MTT assay; assay type: functional, cell-based; details: HCT-15, 72 h; summary of the method: as §1
[7] = system: L02; assay: Cytotoxicity against human L02 cells assessed as inhibition of cell viability at 0.625 to 40 uM measured after 72 hrs by MTT assay; assay type: cell-based; details: l02, 72 h, dose 0.625-40 µM
Summary of the method: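 Cells were grown at 37 °C, 5% CO2, in medium with 10% FBS, and seeded at 2–4×10^3 cells/well. Compound was added 24 h after plating and left for 72 h. MTT (5 mg/mL stock) was then added for 2–4 h at 37 °C, formazan was dissolved in DMSO, and absorbance read at 570 nm. Values are means of at least three independent experiments.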

[8] = Toxicity in Balb/c mouse xenografted with human HT-29 cells assessed as reduction in body weight at 30 mg/kg, po administered via gavage measured after 10 days; assay type: organism-based; details: in vivo, 240 h, time 10 day; summary of the method: as §2

Which results are given for `O=c1[nH]cc(F)c(=O)[nH]1` [FLUOROURACIL]?
IC50 [1]: 15.3 µM; IC50 [2]: 12.3 µM; IC50 [3]: 13.4 µM; Activity [4]: Active; IC50 [5]: 11.4 µM; IC50 [6]: 10.9 µM; Activity [7]: Toxic; Activity [8]: Toxic
